The test system of assay [1] is Candida albicans. Put plainly: In vitro evaluation of minimum inhibitory concentration against Candida albicans 76. In kind it is functional. The following applies: Candida albicans; read-out: MIC. In outline: (§1)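 Stocks are 800 μg/mL in 50% ethanol. Each plate gets 10 μL of inoculum at 10^5 cfu/mL. Incubation at 25 °C, 48 h for yeasts and 120 h for dermatophytes and molds. Organisms are ATCC strains or clinical isolates.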

Assay [2] concerns Candida albicans. Kind of assay: In vivo evaluation of minimum inhibitory concentration against Candida albicans 406. The following applies: Candida albicans; read-out: MIC. It counts as functional. In outline: (§2)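 Broth macrodilution MIC following NCCLS M27-P, in RPMI-1640 buffered with 0.165 M MOPS. Fluconazole was dissolved in water and other drugs in DMSO. C. parapsilosis ATCC 22019 served as the reference strain in every run. MIC was the lowest concentration giving turbidity at or below the 80% inhibition standard.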

The next assay concerns Kluyveromyces marxianus. Kind of assay: In vivo Evaluation of minimum inhibitory concentration against Candida pseudotropicalis 13. The following applies: Kluyveromyces marxianus; in the assay text read “In vitro” for “In vivo”; read-out: MIC. It counts as functional. In outline:
as §1

The subject of the next assay is Aspergillus niger. Put plainly: In vitro evaluation of minimum inhibitory concentration against Aspergillus niger 18. It counts as functional. The following applies: Aspergillus niger; read-out: MIC. In outline: as §1
For a further assay, the system named is Candida parapsilosis. Kind of assay: In vitro evaluation of minimum inhibitory concentration against Candida parapsilosis 61. In kind it is functional. The following applies: Lodderomyces parapsilosis; read-out: MIC. In outline: as §1
For another assay, the system named is Rhodotorula mucilaginosa. Kind of assay: In vitro evaluation of minimum inhibitory concentration against Rhodotorula rubra 16. The following applies: Rhodotorula mucilaginosa; read-out: MIC. In kind it is functional. In outline:
as §1

Another assay deals with Pichia kudriavzevii. Put plainly: In vitro evaluation of minimum inhibitory concentration against Candida krusei 70. It counts as functional. The following applies: Pichia kudriavzevii; read-out: MIC. In a few lines:
as §1

In the next assay the test system is Nakaseomyces glabratus. Kind of assay: In vitro evaluation of minimum inhibitory concentration against Torulopsis glabrata 78. It counts as functional. The following applies: Nakaseomyces glabratus; read-out: MIC. In outline: as §1
Assay [3] relates to Meyerozyma guilliermondii. Kind of assay: In vitro evaluation of minimum inhibitory concentration against Candida guilliermondii 26. It counts as functional. The following applies: Meyerozyma guilliermondii; read-out: MIC. In outline: as §1
In the next assay the test system is Aspergillus fumigatus. Kind of assay: In vitro evaluation of minimum inhibitory concentration against Aspergillus fumigatus 33. The following applies: Aspergillus fumigatus; read-out: MIC. In kind it is functional. In a few lines: as §1
Assay [4] concerns Mus sp. Kind of assay: In vivo evaluation of % survival rate after peroral administration on 7th day at dose 1 mg/kg. In kind it is functional. The following applies: Mus sp., po.
Assay [5] concerns Mus sp. Put plainly: In vivo evaluation of % survival rate after peroral administration on 9th day at dose 1 mg/kg. It counts as functional. The following applies: Mus sp., po.
Assay [6] deals with Mus sp. Kind of assay: In vivo evaluation of % survival rate after peroral administration on 3rd day at dose 1 mg/kg. It counts as functional. The following applies: Mus sp., po.
A further assay relates to Candida tropicalis. Kind of assay: In vitro evaluation of minimum inhibitory concentration against Candida tropicalis 2.11. The following applies: Candida tropicalis; read-out: MIC. In kind it is functional. In outline:
as §1

The test system of a further assay is Aspergillus flavus. Kind of assay: In vitro evaluation of minimum inhibitory concentration against Aspergillus flavus 19. It counts as functional. The following applies: Aspergillus flavus; read-out: MIC. In outline:
as §1

Another assay relates to Trichophyton rubrum. Kind of assay: In vitro evaluation of minimum inhibitory concentration against Trichophyton rubrum 90. It counts as functional. The following applies: Trichophyton rubrum; read-out: MIC. In a few lines:
as §1

The test system of the next assay is Nannizzia gypsea. Kind of assay: In vitro evaluation of minimum inhibitory concentration against Microsporum gypseum 22. The following applies: Nannizzia gypsea; read-out: MIC. It counts as functional. In a few lines: as §1
Assay [7] relates to Mus sp. Put plainly: In vivo evaluation of % survival rate after peroral administration on 5th day at dose 1 mg/kg. In kind it is functional. The following applies: Mus sp., po.
For assay [8], the system named is Candida albicans. Put plainly: In vivo evaluation of minimum inhibitory concentration against Candida albicans 60. The following applies: Candida albicans; read-out: MIC. It counts as functional. In outline:
as §2

The next assay relates to Trichophyton benhamiae. Put plainly: In vitro evaluation of minimum inhibitory concentration against Trichophyton mentagrophytes 23. The following applies: Trichophyton benhamiae; read-out: MIC. In kind it is functional, Arthroderma benhamiae. In a few lines: as §1
The next assay concerns Microsporum canis. Put plainly: In vitro evaluation of minimum inhibitory concentration against Microsporum canis 47. In kind it is functional. The following applies: Microsporum canis; read-out: MIC. In a few lines:
as §1

For orientation: MIC means the lowest concentration that inhibits growth of the organism.

Values after ≈ are worked out from the molar mass of the structure shown. Where only a bound is given, the exact number is not on record here.

Turning to `C[C@H]1N(C(=O)c2ccc(OCC(F)(F)C(F)F)cc2)C[C@H](O)O[C@@]1(Cn1cncn1)c1ccc(F)cc1F` (racemic), the MIC in the assay on Candida albicans [1] is 80 mg/L (≈ 147 µM); with Candida albicans [2], 1.25 mg/L (≈ 2.3 µM); in the assay on Kluyveromyces marxianus it was 0.63 mg/L (≈ 1.16 µM); with Aspergillus niger, above 80 mg/L; in the assay with Candida parapsilosis it was 10 mg/L (≈ 18.4 µM); in the assay on Rhodotorula mucilaginosa it was above 80 mg/L. Also, the MIC with Pichia kudriavzevii is above 80 mg/L; in the assay with Nakaseomyces glabratus, above 80 mg/L; in assay [3] it was 80 mg/L (≈ 147 µM); in the assay with Aspergillus fumigatus it was above 80 mg/L; with Candida tropicalis, 80 mg/L (≈ 147 µM); with Aspergillus flavus it was above 80 mg/L. In addition, the MIC was above 80 mg/L with Trichophyton rubrum; above 80 mg/L with Nannizzia gypsea; 5 mg/L (≈ 9.18 µM) in the assay with Candida albicans [8]; above 80 mg/L in the assay with Trichophyton benhamiae; above 80 mg/L in the assay with Microsporum canis. The survival at 1 mg/kg with Mus sp. [4] stood at 0%; in the assay on Mus sp. [5], 0%; with Mus sp. [6], 80%; in the assay on Mus sp. [7], 50%.

The values are drawn from ChEMBL document CHEMBL1128448, “Synthesis and antifungal activity of new azole derivatives containing an N-acylmorpholine ring” (1995).
